Laboratory results taken from BindingDB's records for doi:10.1021/acs.jmedchem.8b00653 (Aix-Marseille University, 2018).

Target: Bromodomain-containing protein 4 (Homo sapiens, UniProt O60885)
Assay: Inhibition of TEV cleavage site-fused-GST tagged BRD4(BD1) (unknown origin) using SGRGK(Ac)CGK(Ac)-GLGK(Ac)GGAK(Ac)RHRKVG-peptide after 3 hrs by HTRF assay
Procedure, shortened: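 GST-BRD4(BD1) purified on glutathione resin and by size exclusion; tetra-acetylated H4 peptide as ligand. Buffer 50 mM HEPES pH 7.5, 400 mM KF, 0.1% BSA, 0.5% DMSO final; 3 h at room temperature.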

- IC50: 0.251 µM
SMILES: CCn1cnc2c1c(=O)[nH]c(=O)n2Cc1ccc(CNS(=O)(=O)c2ccc3c(c2)CCCC(=O)N3)cc1
